# Results taken from ChEMBL document CHEMBL1142646, “Tetrahydroisoquinoline 1-carboxamides as growth hormone secretagogues” (Bioorg Med Chem Lett, 2005).
# Species: Rattus norvegicus
# Assay: Number of rats with greater than 100% GH increase over the controlgroup, there are five rats in both control and compound treated groups.
# Type: functional
# How it was run: (§1)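 Anesthetized rats (treatment stabilizes baseline plasma GH near 60 ng/mL) were given drug or vehicle (10% ethanol, 0.09% saline V/V) IV at 10 mL/kg, five rats per group. Blood was drawn from the abdominal aorta 15 min later for plasma GH. The result is expressed as % increase over the vehicle group, or as rats exceeding a 100% increase.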
row,Compound,Responder
1,CC(=O)C(C)(C)OC(=O)N1CCc2cc(OCc3ccccc3)ccc2C1C(=O)NCCN(C(C)C)C(C)C (configuration not stated),5 rats
2,COc1ccc(Oc2ccc3c(c2)CCN(C(=O)OC(C)(C)C)C3C(=O)NCCN(C(C)C)C(C)C)cc1 (configuration not stated),4 rats
3,COC(=O)C(C)(C)OC(=O)N1CCc2cc(OCc3ccccc3)ccc2C1C(=O)NCCN(C(C)C)C(C)C (configuration not stated),5 rats

# Species: Rattus norvegicus
# Assay: Number of rats with greater than 100% growth hormone increase over the control group, there are five rats in both control and compound treated groups
# Type: functional
# How it was run: as §1
row,Compound,Responder
1,"CC(C)N(CCNC(=O)C1c2ccc(Oc3ccccc3)cc2CCN1C(=O)OC(C)(C)C)C(C)C (single isomer, unassigned; form 2)",5 rats

# Molecular target: T1, Growth hormone secretagogue receptor type 1 (Homo sapiens, UniProt Q92847)
# Assay: In vivo effective concentration against human growth hormone secretagogues
# Type: functional, organism-based, Rattus norvegicus
# T1 sequence (Q92847 whole entry): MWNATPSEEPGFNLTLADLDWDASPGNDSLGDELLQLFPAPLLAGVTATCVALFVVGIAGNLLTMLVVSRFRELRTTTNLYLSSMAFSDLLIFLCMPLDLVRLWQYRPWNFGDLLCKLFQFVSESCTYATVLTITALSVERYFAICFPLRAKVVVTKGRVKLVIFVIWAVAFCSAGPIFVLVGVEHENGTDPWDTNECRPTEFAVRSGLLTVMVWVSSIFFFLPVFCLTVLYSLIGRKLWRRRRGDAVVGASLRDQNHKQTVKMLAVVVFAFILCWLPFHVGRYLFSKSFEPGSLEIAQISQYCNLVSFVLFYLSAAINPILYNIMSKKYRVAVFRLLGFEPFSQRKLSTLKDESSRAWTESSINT
row,Compound,EC50
1,"CC(C)N(CCNC(=O)C1c2ccc(Oc3ccccc3)cc2CCN1C(=O)OC(C)(C)C)C(C)C (single isomer, unassigned; form 2)",0.46 nM

# Molecular target: T1, Growth hormone secretagogue receptor type 1
# Assay: In vitro effective concentration against human growth hormone secretagogues
# Type: functional
# How it was run: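 Cell-based FLIPR functional assay in H4 glioma cells in which expression of the endogenous human GHS receptor is enhanced by RAGE-activation. Agonism is read as intracellular calcium mobilization with a calcium-sensitive fluorescent probe, and EC50 is derived from the response.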
row,Compound,EC50
1,CC(C(=O)N1CCc2cc(OCc3ccccc3)ccc2C1C(=O)NCCN(C(C)C)C(C)C)c1ccccc1 (configuration not stated),3.4 nM
2,CC(C)N(CCNC(=O)C1c2ccc(OCc3ccccc3)cc2CCN1S(=O)(=O)Cc1ccccc1)C(C)C (configuration not stated),7.3 nM
3,"CC(C)N(CCNC(=O)C1c2ccc(Oc3ccccc3)cc2CCN1C(=O)OC(C)(C)C)C(C)C (single isomer, unassigned; form 1)",7.6 nM
4,CC(=O)Nc1cccc(Oc2ccc3c(c2)CCN(C(=O)OC(C)(C)C)C3C(=O)NCCN(C(C)C)C(C)C)c1 (configuration not stated),12 nM
5,CC(C)N(CCNC(=O)C1c2ccc(OCc3ccccc3)cc2CCN1C(=O)OC(C)(C)C(=O)N(C)C)C(C)C (configuration not stated),0.85 nM
6,CC(C)N(CCNC(=O)C1c2ccc(Oc3ccc(C(F)(F)F)cc3)cc2CCN1C(=O)OC(C)(C)C)C(C)C (configuration not stated),2.3 nM
7,CC(C)N(CCNC(=O)C1c2ccc(Oc3cccc([N+](=O)[O-])c3)cc2CCN1C(=O)OC(C)(C)C)C(C)C (configuration not stated),0.66 nM
8,CC(C)N(CCNC(=O)C1c2ccc(OCc3ccccc3)cc2CCN1C(=O)Cc1ccccc1F)C(C)C (configuration not stated),43 nM
9,CC(C)N(CCNC(=O)C1c2ccc(OCc3ccccc3)cc2CCN1C(=O)c1ccccc1F)C(C)C (configuration not stated),17.8 nM
10,CC(C)N(CCNC(=O)C1c2ccc(OCc3ccccc3)cc2CCN1C(=O)OC(C)(C)C#N)C(C)C (configuration not stated),9.8 nM
11,CC(C)N(CCNC(=O)C1c2ccc(OCc3ccccc3)cc2CCN1C(=O)OCc1ccccc1)C(C)C (configuration not stated),27 nM
12,CC(=O)C(C)(C)OC(=O)N1CCc2cc(OCc3ccccc3)ccc2C1C(=O)NCCN(C(C)C)C(C)C (configuration not stated),2 nM
13,CC(C)N(CCNC(=O)C1c2ccc(OCc3ccccc3)cc2CCN1C(=O)CCc1ccccc1)C(C)C (configuration not stated),26.7 nM
14,CCN(CC)CCNC(=O)C1c2ccc(OCc3ccccc3)cc2CCN1C(=O)OC(C)(C)C (configuration not stated),19.6 nM
15,CC(C)N(CCNC(=O)C1c2ccc(OCc3ccccc3)cc2CCN1C(=O)OC(C)(C)C)C(C)C (configuration not stated),11.7 nM
16,CC(C)N(CCNC(=O)C1c2ccc(OCc3ccccc3)cc2CCN1C(=O)C(O)c1ccccc1)C(C)C (configuration not stated),39 nM
17,CC(C)N(CCNC(=O)C1c2ccc(OCc3ccccc3)cc2CCN1C(=O)OC1CCCCC1)C(C)C (configuration not stated),4.9 nM
18,CC(C)NCCNC(=O)C1c2ccc(OCc3ccccc3)cc2CCN1C(=O)OC(C)(C)C (configuration not stated),219 nM
19,CC(C)N(CCNC(=O)C1c2ccc(OCc3ccccc3)cc2CCN1C(=O)CCCc1ccccc1)C(C)C (configuration not stated),13.1 nM
20,CSc1ccc(Oc2ccc3c(c2)CCN(C(=O)OC(C)(C)C)C3C(=O)NCCN(C(C)C)C(C)C)cc1 (configuration not stated),2.4 nM
21,CC(C)N(CCNC(=O)C1c2ccc(Oc3cccc(F)c3)cc2CCN1C(=O)OC(C)(C)C)C(C)C (configuration not stated),4.3 nM
22,CC(C)N(CCNC(=O)C1c2ccc(Oc3ccc(C=O)cc3)cc2CCN1C(=O)OC(C)(C)C)C(C)C (configuration not stated),1.4 nM
23,CC(C)N(CCNC(=O)C1c2ccc(OCc3ccccc3)cc2CCN1S(=O)(=O)N(C)C)C(C)C (configuration not stated),21 nM
24,CC(C)(CN)CNC(=O)C1c2ccc(OCc3ccccc3)cc2CCN1C(=O)OC(C)(C)C (configuration not stated),257 nM

row,Compound,EC50
1,CC(=O)C(C(=O)N1CCc2cc(OCc3ccccc3)ccc2C1C(=O)NCCN(C(C)C)C(C)C)c1ccccc1 (configuration not stated),9.2 nM
2,CC(=O)N1CCc2cc(OCc3ccccc3)ccc2C1C(=O)NCCN(C(C)C)C(C)C (configuration not stated),257 nM
3,CC(=O)NC(C(=O)N1CCc2cc(OCc3ccccc3)ccc2C1C(=O)NCCN(C(C)C)C(C)C)c1ccccc1 (configuration not stated),19.7 nM
4,COc1ccc(Oc2ccc3c(c2)CCN(C(=O)OC(C)(C)C)C3C(=O)NCCN(C(C)C)C(C)C)cc1 (configuration not stated),0.49 nM
5,CC(C)N(CCNC(=O)C1c2ccc(OCc3ccccc3)cc2CCN1C(=O)c1ccccc1)C(C)C (configuration not stated),7.6 nM
6,COc1cccc(CC(=O)N2CCc3cc(OCc4ccccc4)ccc3C2C(=O)NCCN(C(C)C)C(C)C)c1 (configuration not stated),6.4 nM
7,COc1ccccc1CC(=O)N1CCc2cc(OCc3ccccc3)ccc2C1C(=O)NCCN(C(C)C)C(C)C (configuration not stated),2.1 nM
8,COc1ccc(CC(=O)N2CCc3cc(OCc4ccccc4)ccc3C2C(=O)NCCN(C(C)C)C(C)C)cc1 (configuration not stated),45 nM
9,COc1cccc(Oc2ccc3c(c2)CCN(C(=O)OC(C)(C)C)C3C(=O)NCCN(C(C)C)C(C)C)c1 (configuration not stated),0.46 nM
10,CC(C)N(CCNC(=O)C1c2ccc(OCc3ccccc3)cc2CCN1C(=O)Cc1ccccc1)C(C)C (configuration not stated),9 nM
11,CC(=O)c1ccccc1C(=O)N1CCc2cc(OCc3ccccc3)ccc2C1C(=O)NCCN(C(C)C)C(C)C (configuration not stated),7.3 nM
12,COC(=O)C(C)(C)OC(=O)N1CCc2cc(OCc3ccccc3)ccc2C1C(=O)NCCN(C(C)C)C(C)C (configuration not stated),1.5 nM
13,CCCOC(=O)N1CCc2cc(OCc3ccccc3)ccc2C1C(=O)NCCN(C(C)C)C(C)C (configuration not stated),3.4 nM
14,CC(C)N(CCNC(=O)C1c2ccc(OCc3ccccc3)cc2CCN1C(=O)NC(C)(C)C)C(C)C (configuration not stated),14.4 nM
15,CC(C)N(CCNC(=O)C1c2ccc(OCc3ccccc3)cc2CCN1S(=O)(=O)c1ccccc1)C(C)C (configuration not stated),21 nM
16,"CC(C)N(CCNC(=O)C1c2ccc(Oc3ccccc3)cc2CCN1C(=O)OC(C)(C)C)C(C)C (single isomer, unassigned; form 2)",0.46 nM
17,CC(C)N(CCNC(=O)C1c2ccc(Oc3cccc(C(F)(F)F)c3)cc2CCN1C(=O)OC(C)(C)C)C(C)C (configuration not stated),1.5 nM
18,CC(C)N(CCNC(=O)C1c2ccc(Oc3ccc(Cl)cc3)cc2CCN1C(=O)OC(C)(C)C)C(C)C (configuration not stated),0.73 nM
19,CC(C)N(CCNC(=O)C1c2ccc(OCc3ccccc3)cc2CCN1C(=O)CC(C)(C)C)C(C)C (configuration not stated),20.9 nM
20,CC(C)N(CCNC(=O)C1c2ccc(OCc3ccccc3)cc2CCN1C(=O)N(C)C)C(C)C (configuration not stated),190 nM
21,CC(C)N(CCNC(=O)C1c2ccc(OCc3ccccc3)cc2CCN1C(=O)C(CO)c1ccccc1)C(C)C (configuration not stated),5.6 nM
22,CC(C)N(CCNC(=O)C1c2ccc(Oc3ccccc3)cc2CCN1C(=O)OC(C)(C)C)C(C)C (stereo in doubt; 12a),0.49 nM
23,CC(C)N(C)CCNC(=O)C1c2ccc(OCc3ccccc3)cc2CCN1C(=O)OC(C)(C)C (configuration not stated),41 nM

# Molecular target: T1, Growth hormone secretagogue receptor type 1
# Assay: Maximum intrinsic activity against human growth hormone secretagogues at a concentration of 10 uM
# Type: functional
row,Compound,Activity
1,CC(C)(N)CNC(=O)C1c2ccc(OCc3ccccc3)cc2CCN1C(=O)OC(C)(C)C (configuration not stated),47%
2,CC(C)N(CCNC(=O)C1c2ccc(OCc3ccccc3)cc2CCN1C(=O)Oc1ccccc1)C(C)C (configuration not stated),< 5%
3,CC(C)N(CCNC(=O)C1c2ccc(OCc3ccccc3)cc2CCN1S(C)(=O)=O)C(C)C (configuration not stated),47%
4,CC(C)N(CCNC(=O)C1c2ccc(OCc3ccccc3)cc2CCN1C(=O)Nc1ccccc1)C(C)C (configuration not stated),43%
5,CCCCS(=O)(=O)N1CCc2cc(OCc3ccccc3)ccc2C1C(=O)NCCN(C(C)C)C(C)C (configuration not stated),50%
6,CC(C)N(CCNC(=O)C1c2ccc(OCc3ccccc3)cc2CCN1C(=O)C(C)(C)C)C(C)C (configuration not stated),50%
7,CCOc1ccccc1C(=O)N1CCc2cc(OCc3ccccc3)ccc2C1C(=O)NCCN(C(C)C)C(C)C (configuration not stated),30%
8,CN(C)CCNC(=O)C1c2ccc(OCc3ccccc3)cc2CCN1C(=O)OC(C)(C)C (configuration not stated),46%

# System: Rattus norvegicus
# Assay: Percent of plasma growth hormone increase at an IV dose of 5.23 lmol/kg
# Type: functional
# How it was run: as §1
Compound,Increases,Increase
CC(=O)C(C)(C)OC(=O)N1CCc2cc(OCc3ccccc3)ccc2C1C(=O)NCCN(C(C)C)C(C)C (configuration not stated),666%,
COc1ccc(Oc2ccc3c(c2)CCN(C(=O)OC(C)(C)C)C3C(=O)NCCN(C(C)C)C(C)C)cc1 (configuration not stated),,172%
COC(=O)C(C)(C)OC(=O)N1CCc2cc(OCc3ccccc3)ccc2C1C(=O)NCCN(C(C)C)C(C)C (configuration not stated),,746%
"CC(C)N(CCNC(=O)C1c2ccc(Oc3ccccc3)cc2CCN1C(=O)OC(C)(C)C)C(C)C (single isomer, unassigned; form 2)",,1283%

# Molecular target: T1, Growth hormone secretagogue receptor type 1
# Assay: In vitro effective concentration against human growth hormone secretagogues
row,Compound,EC50
1,CC(=O)C(C)(C)OC(=O)N1CCc2cc(OCc3ccccc3)ccc2C1C(=O)NCCN(C(C)C)C(C)C (configuration not stated),2 nM
2,COc1ccc(Oc2ccc3c(c2)CCN(C(=O)OC(C)(C)C)C3C(=O)NCCN(C(C)C)C(C)C)cc1 (configuration not stated),0.49 nM
3,COC(=O)C(C)(C)OC(=O)N1CCc2cc(OCc3ccccc3)ccc2C1C(=O)NCCN(C(C)C)C(C)C (configuration not stated),1.5 nM
